Tests used:
[1] = system: Human immunodeficiency virus 1; assay: Antiviral activity against HIV1 X4LAI.04 infected in human MT4 cells assessed as decrease in viral replication by p24gag-based luminex assay; format: functional, cell-based; settings: Human immunodeficiency virus 1, X4LAI.04, MT4
Summary of the method: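 10^6 MT-4 cells were infected with HIV-1 X4LAI.04 (7 ng p24) for 2 h at 37 °C, then washed with PBS and resuspended. Compounds were added and cultures were kept 3 days at 37 °C. Supernatant p24 was measured by bead-based Luminex. Inhibition was calculated as (1 − p24 treated/p24 untreated) × 100, and EC50 was derived from it.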

[2] = system: Human betaherpesvirus 5; assay: Antiviral activity against human cytomegalovirus Davis infected in human HEL cells assessed as inhibition of virus-induced cytopathic effect; format: functional, cell-based; settings: Human betaherpesvirus 5, Davis
Summary of the method: (§1)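 Confluent HEL fibroblast monolayers were inoculated in 96-well plates with 100 CCID50 of virus in the presence of serially varied compound concentrations. Cytopathicity was scored once untreated infected controls reached full CPE.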

[3] = Drug metabolism assessed as carboxypeptidase Y (unknown origin)-mediated metabolite 81 peak measured after 14 hrs by [31P]-NMR spectroscopic analysis; format: ADME; settings: human
[4] = system: Human alphaherpesvirus 3; assay: Antiviral activity against Varicella-Zoster virus OKA infected in human HEL cells assessed as inhibition of virus-induced cytopathic effect; format: functional, cell-based; settings: Human alphaherpesvirus 3, strain Oka vaccine
Summary of the method: (§2)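 Confluent HEL fibroblast cultures were inoculated with 20 PFU of VZV in the presence of varying compound concentrations. Plaque formation was recorded once untreated infected controls reached completion.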

[5] = system: Human betaherpesvirus 5; assay: Antiviral activity against human cytomegalovirus AD-169 infected in human HEL cells assessed as inhibition of virus-induced cytopathic effect; format: functional, cell-based; settings: Human betaherpesvirus 5, AD-169, HEL; summary of the method: as §1
[6] = system: MT4; assay: Cytotoxicity against human MT4 cells assessed as reduction in cell viability by cell counting method; format: cell-based
Summary of the method: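 MT-4 cultures, untreated or treated, were assessed with an automated cell counter using propidium iodide staining to enumerate total and dead cells.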

[7] = system: Human alphaherpesvirus 2; assay: Antiviral activity against Herpes simplex virus 2 G infected in human HEL cells assessed as inhibition of virus-induced cytopathic effect; format: functional, cell-based; settings: Human alphaherpesvirus 2, strain G; summary of the method: as §1
[8] = Drug metabolism assessed as carboxypeptidase Y (unknown origin)-mediated metabolite 79 formation measured after 14 hrs by [31P]-NMR spectroscopic analysis; format: ADME; settings: human
[9] = system: HEL; assay: Cytotoxicity against human HEL cells assessed as cell growth inhibition by cell counting method; format: cell-based
[10] = Cytotoxicity against human HEL cells assessed as alteration to cell morphology by microscopic analysis; format: cell-based
Summary of the method: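 Minimal cytotoxic concentration is the compound concentration giving a microscopically visible alteration of HEL cell morphology, scored in the antiviral assay cultures.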

[11] = system: Human alphaherpesvirus 3; assay: Antiviral activity against thymidine kinase deficient Varicella-Zoster virus 07-1 infected in human HEL cells assessed as inhibition of virus-induced cytopathic effect; format: functional, cell-based; settings: Human alphaherpesvirus 3, 07-1, HEL; summary of the method: as §2
[12] = system: Human alphaherpesvirus 1; assay: Antiviral activity against Herpes simplex virus 1 KOS infected in human HEL cells assessed as inhibition of virus-induced cytopathic effect; format: functional, cell-based; settings: Human alphaherpesvirus 1, KOS; summary of the method: as §1
[13] = system: CCRF-CEM; assay: Cytostatic activity human CEM cells assessed as reduction in cell viability after 72 hrs by cell counting method; format: cell-based; settings: ccrf-cem, 72 h
Summary of the method: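 (5–7.5) × 10^? CEM cells per well were grown with compound for 72 h at 37 °C under humidified CO2. Cells were counted in a Coulter counter.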

[14] = system: Human alphaherpesvirus 1; assay: Antiviral activity against ACV-resistant thymidine kinase deficient Herpes simplex virus 1 KOS infected in human HEL cells assessed as inhibition of virus-induced cytopathic effect; format: functional, cell-based; settings: Human alphaherpesvirus 1, KOS; summary of the method: as §1
[15] = Drug metabolism assessed as carboxypeptidase Y (unknown origin)-mediated metabolite 79 formation measured after 2 hrs by [31P]-NMR spectroscopic analysis; format: ADME; settings: human
[16] = Drug metabolism assessed as carboxypeptidase Y (unknown origin)-mediated metabolite 81 formation measured after 2 hrs by [31P]-NMR spectroscopic analysis; format: ADME; settings: human
[17] = Prodrug activation assessed as carboxypeptidase Y (unknown origin)-mediated 2-{5-[2-(2-Amino-6-chloro-purin-9-yl)-ethyl]-2-oxo-2lambda(5)-[1,3,2]dioxaphosphinan-2-ylamino}-propionic acid anion peak formation measured with in 1 hr by [31P]-NMR spectroscopic analysis; settings: human
[18] = system: Human immunodeficiency virus 1; assay: Antiviral activity against HIV1 X4LAI.04 infected in human tonsillar tissues assessed as inhibition of virus-induced cytopathic effect by p24gag-based luminex assay; format: functional; settings: Human immunodeficiency virus 1, X4LAI.04
Summary of the method: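 Tonsillectomy tissue blocks of 2–3 mm³ were cultured on collagen sponge gels at the air–liquid interface, 27 blocks per donor per condition. Blocks were pretreated with compound overnight, infected with HIV-1 X4LAI.04 and cultured 12 days, with drug replenished at each medium change every 3 days. Medium p24 was measured by Luminex. Inhibition was calculated against untreated tissue, and EC50 was derived from it.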

[19] = Prodrug activation assessed as carboxypeptidase Y (unknown origin)-mediated 2-((4-(2-amino-6-chloro-9H-purin-9-yl)-2-(hydroxymethyl)butoxy)oxidophosphorylamino)propanoate formation measured after 8 hrs by [31P]-NMR spectroscopic analysis; settings: human
[20] = Prodrug activation assessed as carboxypeptidase Y (unknown origin)-mediated 2-((4-(2-amino-6-chloro-9H-purin-9-yl)-2-(hydroxymethyl)butoxy)oxidophosphorylamino)propanoate formation by mass spectroscopic analysis; settings: human
[21] = Prodrug activation assessed as carboxypeptidase Y (unknown origin)-mediated 2-((4-(2-amino-6-chloro-9H-purin-9-yl)-2-(hydroxymethyl)butoxy)oxidophosphorylamino)propanoate peak formation measured after […] by [31P]-NMR spectroscopic analysis; settings: human
[22] = Drug metabolism assessed as carboxypeptidase Y (unknown origin)-mediated metabolite 81 peak measured after 15 mins by [31P]-NMR spectroscopic analysis; format: ADME; settings: human
[23] = Drug metabolism assessed as carboxypeptidase Y (unknown origin)-mediated metabolite 79 formation measured after 15 mins by [31P]-NMR spectroscopic analysis; format: ADME; settings: human
[24] = Drug metabolism assessed as carboxypeptidase Y (unknown origin)-mediated metabolite 81 peak formation measured with in 30 mins by [31P]-NMR spectroscopic analysis; format: ADME; settings: human, 0.5 h

| Structure (SMILES) | EC50 [1] | EC50 [2] | EC50 [4] | EC50 [5] | IC50 [6] | EC50 [7] | CC50 [9] | MCC [10] | EC50 [11] | EC50 [12] | CC50 [13] | EC50 [14] | EC50 [18] | also measured |
| --- | --- | --- | --- | --- | --- | --- | --- | --- | --- | --- | --- | --- | --- | --- |
| CCCOC(=O)[C@H](C)NP(=O)(OCC(CCn1cnc2c(OC)nc(N)nc21)COP(=O)(N[C@@H](C)C(=O)OCCC)Oc1cccc2ccccc12)Oc1cccc2ccccc12 (stereo partly drawn) | 9.7 µM | 40 µM | 6.1 µM | 32 µM | 20 µM | > 100 µM | 4.9 µM | 50 to 100 µM | 8.1 µM | > 100 µM | 6.8 µM | > 100 µM |  | Drug metabolism [3]: Metabolite_Detected; Drug metabolism [8]: Metabolite_Detected |
| CCCOC(=O)[C@H](C)NP(=O)(OCC(CO)CCn1cnc2c(OC)nc(N)nc21)Oc1cccc2ccccc12 (stereo partly drawn) | 11 µM | 50 µM | 3.7 µM | 32 µM | 13 µM | 15 µM | 14.4 µM | 50 to 100 µM | 9.1 µM | 14 µM | 17 µM | ≥ 20 µM |  | Drug metabolism [15]: Metabolite_Detected; Drug metabolism [16]: Metabolite_Detected |
| C[C@H](NP1(=O)OCC(OCn2cnc3c(Cl)nc(N)nc32)CO1)C(=O)OCc1ccccc1 (stereo partly drawn) | 85 µM |  |  |  | 150 µM | > 100 µM |  | > 100 µM |  | > 100 µM | 165 µM | > 100 µM | 9 µM | Drug metabolism [17]: Metabolite_Detected; Drug metabolism [19]: Metabolite_Detected; Drug metabolism [20]: Metabolite_Detected; Drug metabolism [21]: Metabolite_Detected |
| C[C@H](NP(=O)(OCC(CO)CCn1cnc2c(=O)[nH]c(N)nc21)Oc1cccc2ccccc12)C(=O)OCc1ccccc1 (stereo partly drawn) | 21 µM | > 50 µM | 9.3 µM | > 50 µM | 100 µM | 79 µM | > 100 µM | 50 to 100 µM | > 50 µM | 73 µM | 138 µM | > 100 µM |  | Drug metabolism [22]: Metabolite_Detected; Drug metabolism [23]: Metabolite_Detected |
| C[C@H](NP(=O)(OCC(CO)CCn1cnc2c(Cl)nc(N)nc21)Oc1ccccc1)C(=O)OCc1ccccc1 (mixture of isomers) | 1 µM | > 100 µM | 37.3 µM | > 100 µM | 20 µM | > 100 µM | 39 µM | > 100 µM | 42.9 µM | > 100 µM | 33 µM | > 100 µM | 4 µM | Drug metabolism [24]: Metabolite_Detected |

— ChEMBL document CHEMBL4017507 (J Med Chem, 2017)
